From ChEMBL document CHEMBL4346668, “Novel multitarget inhibitors with antiangiogenic and immunomodulator properties” (Eur J Med Chem, 2019) come the findings set out here.

The subject of test [1] is HeLa. The experiment in a line: Antiproliferative activity against human HeLa cells incubated for 2 days by MTT assay. As to conditions: 48 h. In kind it is functional, cell-based. An outline of the steps: (§1)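 MTT assay. Cells seeded at 3 × 10³/well (HeLa, A549, HMEC-1, HEK-293) or 5 × 10³/well (HT-29, MCF-7) in their growth media with serial compound dilutions from 10 mM DMSO stocks. Incubated 2 days at 37 °C, 5% CO₂, then MTT added for 3 h and formazan dissolved in DMSO. A540 read and viability expressed versus untreated cells. IC₅₀ determined graphically; three independent experiments.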
A general note: Tetrazolium assays rely on reduction of a dye to a coloured formazan, in cell work by metabolically active cells.

Test [2] relates to A549. The experiment in a line: Effect on VEGFR2 in human A549 cells assessed as membrane VEGFR2 level at 10 uM incubated for 24 hrs by flow cytometric analysis relative to control. In kind it is functional. An outline of the steps: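 A549 cells incubated 24 h with compound at 10 µM. Membrane VEGFR-2 (fixed cells) and total VEGFR-2 (permeabilized or lysate) stained with Alexa Fluor 647 anti-CD309 and quantified by flow cytometry relative to DMSO control; mean ± SD of three experiments.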
On the technique in general: Flow cytometry measures light scatter and fluorescence of single cells or particles in a stream.

Test [3] concerns A549. The experiment in a line: Induction of apoptosis in human A549 cells assessed as apoptotic cells at 100 uM incubated for 24 hrs by FITC-Annexin V staining based flow cytometric analysis (reference value: 20%). In kind it is functional.
Test [4] deals with A549. The experiment in a line: Antiproliferative activity against human A549 cells incubated for 2 days by MTT assay. It is filed as functional, cell-based. The note with it: A549, 48 h. An outline of the steps:
as §1

For test [5], the system named is HMEC-1. The experiment in a line: Antiangiogenic activity against HMEC1 cells assessed as inhibition of tube formation incubated for 20 hrs by matrigel based tube formation assay. In kind it is functional, Homo sapiens. In short, it runs like this: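 HMEC-1 cells in EGM-2MV medium seeded at 2 x 10⁴ cells/well on Matrigel (10 mg/mL, gelled 30 min at 37°C) and attached for 30 min. Compounds were added at different concentrations and tube formation was assessed after 20 h at 37°C. The minimum concentration at which inhibition began was reported. Data representative of three experiments.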

Test [6] has as its system A549. The experiment in a line: Immunomodulatory activity in human A549 cells assessed as reduction in PD-L1 expression level at 100 uM incubated for 24 hrs by ELISA relative to control. It is filed as functional. Also on record: scale not given: the % may be the effect or the level left. An outline of the steps: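 A549 cells (3·10⁵/well) treated 24 h with compound; final concentration 100 µM for some compounds and 15 µM for others per table footnote. Lysates protein-normalized by Bradford, and PD-L1 and c-Myc quantified by commercial ELISA kits as % of DMSO-treated cells. Mean ± SD of three experiments.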
For orientation: In an ELISA, binding on a coated surface is turned into a signal by an enzyme label.

In test [7] the test system is MCF7. The experiment in a line: Antiproliferative activity against human MCF7 cells incubated for 2 days by MTT assay. The note with it: MCF7, 48 h. It is filed as functional, cell-based. In short, it runs like this: as §1
Test [8] deals with A549. The experiment in a line: Effect on VEGFR2 in human A549 cells assessed as total VEGFR2 level at 10 uM incubated for 24 hrs by flow cytometric analysis relative to control. It is filed as functional.
Test [9] relates to HMEC-1. The experiment in a line: Antiproliferative activity against HMEC1 cells incubated for 2 days by MTT assay. As to conditions: Homo sapiens, HMEC-1, 48 h. In kind it is cell-based. An outline of the steps: as §1
For test [10], the system named is HT-29. The experiment in a line: Antiproliferative activity against human HT-29 cells incubated for 2 days by MTT assay. It is filed as functional, cell-based. As to conditions: HT-29, 48 h. An outline of the steps: as §1
Test [11] deals with HEK293. The experiment in a line: Antiproliferative activity against HEK293 cells incubated for 2 days by MTT assay. It is filed as cell-based. As to conditions: Homo sapiens, HEK293, 48 h. In short, it runs like this:
as §1

In test [12] the test system is HMEC-1. The experiment in a line: Effect on VEGFR2 in HMEC1 cells assessed as total VEGFR2 level at 100 uM incubated for 24 hrs by flow cytometric analysis relative to control. It is filed as functional, Homo sapiens. In short, it runs like this: (§2)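 HMEC-1 cells exposed 24 h to compound at 100 µM. Membrane VEGFR-2 measured on fixed cells stained with Alexa Fluor 647 anti-CD309; total VEGFR-2 measured after Triton X-100 permeabilization before fixation. Read by flow cytometry as % of DMSO control.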

Test [13] addresses Vascular endothelial growth factor receptor 2 (Homo sapiens) (UniProt P35968).
The test system of test [14] is HMEC-1. The experiment in a line: Effect on VEGFR2 in HMEC1 cells assessed as membrane VEGFR2 level at 100 uM incubated for 24 hrs by flow cytometric analysis relative to control. It is filed as functional, Homo sapiens. An outline of the steps: as §2
Test [15] concerns the target Programmed cell death 1 ligand 1 (Homo sapiens) (UniProt Q9NZQ7). The experiment in a line: Binding affinity to PDL1 (unknown origin) assessed as change in melting temperature at 100 uM by fluorescence based real time RT-PCR analysis.

Chain of Programmed cell death 1 ligand 1 (Homo sapiens) (Q9NZQ7 whole entry): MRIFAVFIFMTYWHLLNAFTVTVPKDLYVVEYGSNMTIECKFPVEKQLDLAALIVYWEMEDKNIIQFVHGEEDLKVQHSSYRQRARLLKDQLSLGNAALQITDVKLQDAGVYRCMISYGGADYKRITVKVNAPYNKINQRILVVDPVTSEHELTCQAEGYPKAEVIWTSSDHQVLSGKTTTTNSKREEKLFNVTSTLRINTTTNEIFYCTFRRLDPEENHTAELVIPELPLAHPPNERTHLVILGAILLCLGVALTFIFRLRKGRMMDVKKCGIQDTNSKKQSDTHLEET
Chain of Vascular endothelial growth factor receptor 2 (Homo sapiens) (P35968 whole entry): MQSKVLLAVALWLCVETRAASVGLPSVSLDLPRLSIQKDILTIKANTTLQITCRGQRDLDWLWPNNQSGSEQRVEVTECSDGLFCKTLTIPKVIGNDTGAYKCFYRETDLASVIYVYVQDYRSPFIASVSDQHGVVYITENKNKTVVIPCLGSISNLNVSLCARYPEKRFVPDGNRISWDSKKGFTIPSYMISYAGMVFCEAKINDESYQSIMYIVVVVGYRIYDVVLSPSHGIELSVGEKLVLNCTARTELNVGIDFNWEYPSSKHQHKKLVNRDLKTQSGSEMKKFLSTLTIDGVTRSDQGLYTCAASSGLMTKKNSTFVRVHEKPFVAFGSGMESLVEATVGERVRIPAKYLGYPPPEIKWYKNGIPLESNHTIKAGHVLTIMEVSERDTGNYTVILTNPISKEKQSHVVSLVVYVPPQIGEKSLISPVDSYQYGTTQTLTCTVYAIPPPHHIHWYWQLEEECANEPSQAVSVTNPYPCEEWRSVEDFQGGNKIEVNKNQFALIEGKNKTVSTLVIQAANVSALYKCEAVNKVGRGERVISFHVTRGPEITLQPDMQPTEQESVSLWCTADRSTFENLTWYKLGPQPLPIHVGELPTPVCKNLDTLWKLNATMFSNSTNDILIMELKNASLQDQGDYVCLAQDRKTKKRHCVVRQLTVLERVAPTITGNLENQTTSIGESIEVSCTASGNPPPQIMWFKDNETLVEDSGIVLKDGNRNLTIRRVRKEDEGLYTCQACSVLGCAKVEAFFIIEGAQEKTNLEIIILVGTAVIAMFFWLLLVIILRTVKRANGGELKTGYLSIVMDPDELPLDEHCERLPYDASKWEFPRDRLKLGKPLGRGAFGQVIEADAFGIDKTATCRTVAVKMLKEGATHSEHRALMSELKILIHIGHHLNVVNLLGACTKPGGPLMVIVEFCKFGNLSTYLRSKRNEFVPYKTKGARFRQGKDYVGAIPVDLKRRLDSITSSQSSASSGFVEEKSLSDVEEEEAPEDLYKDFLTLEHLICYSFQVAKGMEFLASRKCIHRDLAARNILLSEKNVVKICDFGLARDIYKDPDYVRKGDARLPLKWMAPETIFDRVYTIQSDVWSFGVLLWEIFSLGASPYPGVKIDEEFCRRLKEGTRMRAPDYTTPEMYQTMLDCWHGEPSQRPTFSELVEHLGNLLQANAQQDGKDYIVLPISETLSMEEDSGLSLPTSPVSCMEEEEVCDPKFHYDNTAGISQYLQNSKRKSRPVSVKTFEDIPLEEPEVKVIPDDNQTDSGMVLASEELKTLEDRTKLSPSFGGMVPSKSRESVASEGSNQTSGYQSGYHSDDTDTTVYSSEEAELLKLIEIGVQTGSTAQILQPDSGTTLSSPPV

The term IC50 denotes the concentration needed to halve the response being measured. Regarding `COc1ccc(/C=C\c2cccc(NC(=O)Nc3ccc(Cl)cc3)c2)cc1`, the IC50 in [1] stood at 8 µM; in test [4] it was 29 µM; in test [7] it was 17 µM; in test [9], 33 µM; in test [10] it was 33 µM; in test [11], 20 µM. The Activity in test [2] was 118%; in [3] it was 69%; in test [6] it was 75%; in test [8] it was 100%. The MAC in test [5] was 1 µM.
On to `CCN(CC)CCNC(=O)c1c(C)[nH]c(/C=C2\C(=O)Nc3ccc(F)cc32)c1C` [SUNITINIB], for which the IC50 in test [1] came out at 7.8 µM; in test [4], 11 µM; in [7], 0.08 µM; in test [9], 7 µM; in [10], 3.8 µM; in test [11] it was 5 µM. Besides, the Activity in test [3] is 56%. In addition, in test [5], the MAC amounted to 3 µM.
By ΔTm is commonly meant the shift of the melting midpoint relative to a reference. For `COc1ccc(Cc2cn(CCNC(=O)Nc3cccc(C)c3)nn2)cc1`, the IC50 in test [1], in test [4], in test [7], in [9], in test [10] and in [11] was more than 200 µM throughout. Further, the Activity in test [12] turned out to be 91%; in [6], 90%; in [14], 76%. In addition, the ΔTm was found to be 5.21 °C in [13] and 2.55 °C in test [15].
On to `COc1ccc(/C=C\c2cccc(NC(=O)Nc3cccc(Cl)c3)c2)cc1`, for which the half-maximal inhibitory concentration (IC50) in test [1] is 10.5 µM; in test [4] it was 38 µM; in test [7] it was 37.2 µM; in test [9] it was 32.9 µM; in test [10], 20 µM; in test [11], 5 µM. The Activity in test [2] came out at 102%; in test [3], 17%; in [6] it was 92%; in test [8] it was 186%. Also, the MAC in test [5] was found to be 10 µM.
Take `COc1ccc(/C=C\c2cccc(NC(=O)Nc3ccccc3Cl)c2)cc1`: the IC50 in test [1] is 22 µM; in test [4], 21 µM; in test [7] it was 19 µM; in test [9], 33 µM; in test [10], 12 µM; in [11], 6.5 µM. Further, the Activity in test [2] stood at 114%; in test [3], 61%; in [6], 83%; in test [8] it was 177%. For the same compound, in [5], the MAC is 10 µM.
As to `COc1ccc(Cc2cn(CCNC(=O)Nc3ccccc3)nn2)cc1`, the IC50 in test [1], in test [4], in test [7], in test [9], in [10] and in test [11] was more than 200 µM in each case. Also, the Activity in test [12] worked out at 105%; in test [6], 83%; in [14], 97%. The ΔTm was found to be 10.5 °C in test [13] and 2.1 °C in [15].
Turning to `COc1ccc(Cc2cn(CCNC(=O)Nc3ccccc3C)nn2)cc1`, the IC50 in test [1], in test [4], in test [7], in test [9], in [10] and in test [11] was more than 200 µM each time. Moreover, the Activity in test [12] was 100%; in [6], 82%; in test [14], 79%. The MAC in test [5] was 200 µM. Besides, the thermal shift (ΔTm) in [13] worked out at 9.98 °C; in [15], 2.18 °C.
